# NR2E3 ag-1: human photoreceptor-specific nuclear receptor agonism | Q9Y5X4 | CHO-S Gal4-NCOR/VP16-NR2E3 two-hybrid, luciferase | inhibition of corepressor binding, % at 3.98 µM | 360,000 tested, 0.35% active | AID 602229;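 active means inhibition above the mean of all tested compounds plus 3 SD, cut at about 70% in these data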;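 further: 0% = DMSO with NR2E3 transfected cells and 100% = cells lacking NR2E3 construct; higher means lower luciferase signal from less NR2E3 corepressor binding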
# Target sequence (Q9Y5X4 whole entry, looked up, the tested form may be a part): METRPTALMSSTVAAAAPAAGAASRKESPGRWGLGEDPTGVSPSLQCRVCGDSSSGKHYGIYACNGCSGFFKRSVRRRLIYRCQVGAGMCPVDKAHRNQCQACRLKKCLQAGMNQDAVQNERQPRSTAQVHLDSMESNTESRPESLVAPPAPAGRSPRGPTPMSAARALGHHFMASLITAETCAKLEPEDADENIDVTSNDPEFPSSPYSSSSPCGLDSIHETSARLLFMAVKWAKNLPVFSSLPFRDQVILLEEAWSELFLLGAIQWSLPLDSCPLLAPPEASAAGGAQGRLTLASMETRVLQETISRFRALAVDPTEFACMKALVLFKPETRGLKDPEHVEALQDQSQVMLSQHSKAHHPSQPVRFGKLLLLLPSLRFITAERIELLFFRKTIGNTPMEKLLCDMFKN
# CHT allo act: allosterically activates the human high affinity choline transporter; Q9GZV3; CHT-expressing cells, membrane potential dye, choline EC20; hits give high values; LV-AA mutant CHT in HEK293 cells; B-score at 10 µM; 310,000 tested, 0.49% active; AID 488977;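 active means initial fluorescence not abnormally high and integrated response B-score, plate-corrected, over 3 SD above library mean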
# GalR3 antag: blocks the human galanin receptor 3 | O60755 | HEK293 GalR3-CNG cAMP membrane potential fluorescence; galR3 body fused to GalR1 C-terminus | inhibition, % at 3 µM | 360,000 tested, 0.44% active | AID 651719;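 active means inhibition above the screen-wide average plus 3 SD, cut at about 13% in these data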;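 further: forskolin and galanin both at EC90 stimulate the cells; cAMP rise reported by CNG channel membrane potential dye signal; 0% = forskolin plus galanin with DMSO and 100% = forskolin alone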
# Target sequence (O60755 1-299 limits assumed): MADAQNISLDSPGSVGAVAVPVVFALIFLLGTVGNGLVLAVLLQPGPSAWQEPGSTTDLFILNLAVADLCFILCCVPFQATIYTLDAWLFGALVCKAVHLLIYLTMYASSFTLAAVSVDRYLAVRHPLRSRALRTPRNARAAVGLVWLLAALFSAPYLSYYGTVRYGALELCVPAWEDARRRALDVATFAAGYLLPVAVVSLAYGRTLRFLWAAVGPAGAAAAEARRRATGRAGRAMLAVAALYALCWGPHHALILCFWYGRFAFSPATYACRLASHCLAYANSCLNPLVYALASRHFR
# CHT inh: inhibits the human high affinity choline transporter | B-score at 10 µM | 310,000 tested, 0.86% active | CHT-expressing cells, membrane potential dye, choline response; hits give low values;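 active means B-score over 3 SD under the library average, and starting fluorescence ratio not unusually high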;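 further: choline stimulus applied at its EC90 after an EC20 pre-addition; B-score computed on integrated fluorescence ratio after choline addition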
# NR2E3 ag-2: activates human photoreceptor nuclear receptor NR2E3 | Q9Y5X4 | GST-NR2E3/biotin-RetCOR TR-FRET, 1536-well | inhibition of corepressor binding, % at 4.78 µM | 320,000 tested, 0.12% active;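 active means percent inhibition above the cutoff of mean plus 3 SD of all tested compounds, set per screening campaign, cut at about 20% in these data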;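 further: 0% = DMSO wells and 100% = biotin wells as full block of FRET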
#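 Assay system: NR2E3–RetCOR corepressor complex. Quantity: 1.35 nM GST-NR2E3. Buffer or medium: pH 7.5 Tris-based buffer. Reagent: biotinylated RetCOR corepressor at 7 nM final. Schedule: 5 h at 4 °C. Detection: TR-FRET, emission read at 617 and 671 nm. Replicates: one well per compound, singlicate testing.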
# NR2F2 inh: NR2F2 (human) inhibition, primary screen; P24468; HEK293T NGFI-A luciferase reporter, luminescence; inhibition, % at 8.6 µM; 370,000 tested, 0.7% active; AID 686940;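 active means inhibition above a per-plate cutoff, mean inhibition of test wells between control levels plus 3 SD, cut at about 38% in these data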;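 further: cells cotransfected with COUP-TFII expression vector driving the NGFI-A reporter; 0% = median of COUP-TF2 test wells and 100% = reporter-only cells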
# NR2E3 ag conf: NR2E3 agonism confirmed in two-hybrid assay; shares compounds with NR2E3 ag-1; AID 624378; 2,300 tested, 51% active; inhibition, % at 3.98 µM; CHO-S mammalian two-hybrid NR2E3-NCOR, luciferase luminescence;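 active means average inhibition above a cutoff equal to the mean inhibition of all tested compounds plus one SD, cut at about 70% in these data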;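 further: 0% = DMSO in NR2E3 cells and 100% = DMSO in cells lacking NR2E3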
# GAL4-VP16 luc: reduces GAL4-VP16 reporter signal in NR2E3 counterscreen; 2,300 tested, 29% active; inhibition, % at 3.98 µM; AID 624379; CHO-S GAL4-VP16 luciferase reporter, luminescence; shares compounds with NR2E3 ag-1;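 active means mean inhibition above a cutoff equal to the average over all tested compounds plus one standard deviation, cut at about 70% in these data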;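 further: luciferase from a UAS reporter driven by GAL4-VP16 transactivation; 0% = DMSO with VP16-transfected cells and 100% = DMSO with cells lacking VP16; higher means less reporter light so more repression of VP16 activity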
# Active calls of the source: *; i = inactive; / = no result given. Sampled rows, rich in hits. Any-hit rate of the full collection: about 2.3%.
SMILES,NR2E3 ag-1,CHT allo act,GalR3 antag,CHT inh,NR2E3 ag-2,NR2F2 inh,NR2E3 ag conf,GAL4-VP16 luc
CCc1ccccc1NC(=O)CN(C)S(=O)(=O)c1ccc(-c2ccc(=O)[nH]n2)s1,-9,i,-4,i,0,-8,/,/
O=C(Nc1ccc(Cl)c(Cl)c1)C1CCN(c2nnc(-n3cccc3)s2)CC1,/,/,/,/,/,-1,/,/
COC(=O)[C@@H]1C[C@@]2(c3ccccc3)c3ccccc3N(S(=O)(=O)c3ccccc3)[C@H]2N1C(=O)CNC1CCCCC1,/,/,/,/,/,23,/,/
Cc1ccc(NS(=O)(=O)c2ccc(-c3cnc(C4CC4)o3)cc2)c(C)c1,79*,i,9,i,2,-35,56,34
NC(=S)N/N=C\c1c(OCc2ccccc2Cl)ccc2ccccc12,94*,i,-7,i,2,36,-16,-3
Cc1ccc(CN[C@@H]2CC[C@@]34CCCN3C(=O)CCC[C@H]4C2)cc1,/,/,/,/,/,-15,/,/
CC(=O)NC1CCCCN(Cc2cccc(F)c2)C1=O (stereo not given),/,/,/,/,/,-26,/,/
COC(=O)C1CN(CC(C)C)CCS(=O)(=O)N1Cc1ccc(Cl)cc1 (stereo not given),/,/,/,/,/,-19,/,/
CCOc1ccc(-c2nc(CSCC(=O)NCC3CCCO3)c(C)o2)cc1 (stereo not given),104*,i,-2,i,1,-3,92*,87*
COc1cccc(-c2nnc3sc(C4CCCCC4)nn23)c1,-1,i,-5,i,-1,25,/,/
CC(=O)N1CCc2c(sc(NC(=O)c3ccc([N+](=O)[O-])o3)c2C#N)C1,61,/,-2,/,/,-47,48,28
COc1ccc(/C=C2\SC(=S)N(CCCC(=O)Nc3ccc(O)cc3)C2=O)cc1,73*,i,-3,i,4,21,3,61
CCOC(=O)c1[nH]c2c(c1C)C(=O)CC(c1ccc(F)cc1)C2 (stereo not given),-26,i,1,i,2,0,/,/
CC(=O)Nc1ccc(NC(=O)CSC2=NCCS2)cc1,-10,/,2,/,/,14,/,/
OC(c1ccc(Cl)c(F)c1)c1ncc(-c2ccc(Cl)cc2)[nH]1 (stereo not given),68,/,-7,/,/,2,86*,66
COc1ccc(CNS(=O)(=O)c2ccc(-c3cc(C)no3)cc2)cc1,51,i,-11,i,5,5,31,34
Clc1ccc(-c2csc3ncnc(NCCN4CCOCC4)c23)cc1,-24,i,-5,i,0,31,/,/
CC(C)CNS(=O)(=O)c1ccc(CCC(=O)N2CCN(c3ccccc3)CC2)cc1,7,i,-3,i,1,14,/,/
Cc1cc(C(=O)CSc2nc3ccccc3c(=O)n2C)c(C)n1Cc1ccc2c(c1)OCO2,69,i,2,i,-4,25,95*,76*
CCN(CC)c1nc2cc(OC)ccc2cc1C#N,-24,i,-4,i,2,-1,/,/
Cc1cc(OC(C)CCN2CCC(C(O)(c3ccccc3)c3ccccc3)CC2)ccc1Br (stereo not given),/,/,/,/,/,-7,/,/
Cc1[nH]c2ccccc2c(=O)c1C(=O)/C=C/c1ccccc1,65,i,-4,i,-4,11,30,60
COc1ccc(NC(=O)CSc2nc3sc(C)cc3c(=O)n2C)c(OC)c1,62,i,-6,i,-3,-5,46,37
CN(C)S(=O)(=O)N1CCC(Oc2ccc(C(=O)N3C[C@H]4CC[C@H]3C4)cc2)CC1,60,i,-3,i,0,33,8,15
CN(CC#CC1=CCCCC1)/C(N)=N/C(=O)OCc1ccccc1,/,/,/,/,/,12,/,/
SMILES,NR2E3 ag-1,CHT allo act,GalR3 antag,CHT inh,NR2E3 ag-2,NR2F2 inh,NR2E3 ag conf,GAL4-VP16 luc
O=C(Nc1cc([N+](=O)[O-])ccc1O)c1cccc(C(=O)Nc2cc([N+](=O)[O-])ccc2O)c1,-20,i,4,i,3,3,/,/
O=C(OCCCCSc1nnc(-c2cccc3ccccc23)o1)c1ccc(F)cc1,/,/,/,/,/,-9,/,/
N=C1SCC(=O)N1c1ncc(Cc2cccc(Cl)c2)s1,100*,/,7,/,/,7,97*,42
Cc1ccc(NC(=O)C(C)c2ccc(-c3ccccc3)c(F)c2)cc1 (stereo not given),74*,i,-3,i,0,26,89*,77*
Cc1ccccc1Cn1cc(CN2[C@@H](Cc3ccccc3)COc3cc(Br)ccc3S2(=O)=O)nn1,/,/,/,/,/,-11,/,/
O=S1(=O)c2cccc3cccc(c23)N1Cc1nnc(-c2ccccc2Br)o1,69,i,-3,i,-6,26,87*,72*
O=C(C[n+]1cc(-c2ccc(Cl)cc2)n2c1CCCCC2)c1ccccc1,-12,i,-1,i,2,-24,/,/
COC(CNC(=O)CSCc1nc(-c2ccc(SC)cc2)oc1C)OC,69,i,1,i,-3,9,78*,49
CCOc1ccc(S(=O)(=O)N2CCc3ccccc3C2)cc1,15,i,-2,i,4,12,/,/
O=C(N[C@H]1CC[C@@H]2SC[C@@H](C(=O)O)N2C1=O)OCC1c2ccccc2-c2ccccc21,/,/,/,/,/,-1,/,/
COc1ccc(CCNC(=O)C2CC3Cn4c(nc5cc6ccccc6cc54)C3N2C)cc1 (stereo not given),53,i,-4,i,-3,0,32,35
CN(Cc1ccccc1)S(=O)(=O)c1cccc(C(=O)OCc2ccc(C(F)(F)F)cc2)c1,/,/,/,/,/,18,/,/
CC(C)(C)c1ccc(-n2ncc3c2CCCC3NC(=O)CCN2CCCO2)cc1 (stereo not given),66,i,2,i,1,25,-9,41
O=C(Nc1ccccc1F)c1ccc(CN2CCc3ccccc3C2)cc1,-34,i,-11,i,1,2,/,/
C[C@H]1CCC/C=C/[C@@H]2C[C@H](O)C[C@H]2[C@H](O)[C@H](S(=O)c2ccc(O)cc2)CC(=O)O1 (stereo not given in full),78*,/,-4,/,/,51*,91*,47
N#CCc1ccc(NS(=O)(=O)c2ccc(C3CCCCC3)cc2)cc1,76*,i,-4,i,5,30,92*,72*
N#Cc1c(Cl)nsc1NC(=O)c1ccccc1,85*,i,-3,i,4,15,99*,88*

# Screens (PubChem)
